Assay outcomes (PubChem BioAssay)
A selection: hits, their analogues and other compounds. The true share with any hit is near 2.4%.
697 NFkB inh: inhibitors of PMA/ionomycin-induced NF-kB reporter, 697 cells, primary screen, B-cell NF-kB inhibitor project, cell-based, luminescence, uHTS | inhibition, % at 4 µM | 697 B-cell NF-kB luciferase reporter, 16 h | 330,000 tested, 0.33% active; in the data active = inhibition above about 35%
aDG glyco up: activators of alpha-DG glycosylation, primary screen, uHTS, Pro5-aDG cells, AlphaScreen. alpha-DG glycosylation AlphaScreen (IIH6); 0% Pro5, 100% B10-LARGE cell signal. activation, % at 10 µM. 360,000 tested, 0.22% active;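 active = activation of at least 8% versus controls, or a plate z-score of at least 8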;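 note: Pro5 are CHO cells carrying HIG-tagged alpha-DG that lacks glycosylation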
MPTP block: mitochondrial permeability transition pore inhibitors, primary screen, biochemical, isolated mouse mitochondria, absorbance; inhibition, % at 10 µM; Ca2+ swelling absorbance, 30 min; 360,000 tested, 1.4% active;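 active = inhibition of 50% or more, scaled per plate between neutral and stimulator controls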
Jurkat NFkB inh: inhibitors of induced NF-kB luciferase reporter, primary screen, TCR NF-kB activation inhibitor project, cell-based, luminescence, uHTS; 330,000 tested, 0.53% active; AID 435003, 2010; Jurkat, PMA/ionomycin-induced NF-kB luciferase reporter; inhibition, % at 4 µM; in the data active = inhibition above about 50%
NR2E3 ag-1: NR2E3 agonists in two-hybrid cells, primary screen, cell-based, luminescence, CHO-S, Gal4-NCOR/VP16-NR2E3; inhibition of corepressor binding, % at 3.98 µM; Photoreceptor-specific nuclear receptor (Homo sapiens), Q9Y5X4; AID 602229, 2012; 360,000 tested, 0.35% active; luciferase;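 active = inhibition above the mean of all tested compounds plus 3 SD, cut at about 70% in these data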;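 note: higher means lower luciferase signal from less NR2E3 corepressor binding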
Target sequence (Q9Y5X4 whole entry, looked up, the tested form may be a part): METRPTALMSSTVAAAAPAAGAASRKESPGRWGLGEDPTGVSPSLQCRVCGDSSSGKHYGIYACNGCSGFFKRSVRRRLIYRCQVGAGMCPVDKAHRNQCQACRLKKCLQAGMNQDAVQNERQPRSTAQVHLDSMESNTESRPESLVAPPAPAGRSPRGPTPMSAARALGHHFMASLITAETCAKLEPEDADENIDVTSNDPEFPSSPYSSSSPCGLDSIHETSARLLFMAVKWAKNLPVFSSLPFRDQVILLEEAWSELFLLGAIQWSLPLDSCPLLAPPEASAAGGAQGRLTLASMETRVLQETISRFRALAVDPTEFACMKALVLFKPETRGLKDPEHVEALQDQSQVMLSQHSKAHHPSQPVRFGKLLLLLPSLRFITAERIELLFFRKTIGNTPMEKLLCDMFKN
NR2E3 ag-2: inhibitors of NR2E3-RetCOR corepressor binding, primary screen, NR2E3 agonist project, biochemical, TR-FRET, GST-NR2E3, biotin-RetCOR | inhibition of corepressor binding, % at 4.78 µM | 320,000 tested, 0.12% active | 1536-well | AID 2300, 2010;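 active = percent inhibition above the cutoff of mean plus 3 SD of all tested compounds, set per screening campaign, cut at about 20% in these data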
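Format: 1536-well format; test system: GST-NR2E3 and biotin-RetCOR proteins; read-out basis: percent inhibition of TR-FRET ratio; timing: 5 h incubation at 4 °C; detection: time-resolved FRET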
MPTP counter: fluorescence retest of MPTP screen hits in isolated mitochondria, single concentration; membrane potential, Rhodamine 123 fluorescence; shares compounds with MPTP block; 5,000 tested, 78% active; inhibition, % at 10 µM; in the data active = inhibition above about 22%
MPTP abs DR: mitochondrial permeability transition pore inhibitors, dose response, biochemical, absorbance, uHTS hits; isolated mitochondria swelling; IC50, µM; 780 tested, 58% active; shares compounds with MPTP block; in the data active = IC50 below about 20 µM
MPTP cs DR: fluorescent counter-screen in isolated mitochondria, dose response, counter-screen for MPTP inhibitor project, biochemical, fluorescence, uHTS hits; shares compounds with MPTP block; isolated mitochondria counterscreen, fluorescence read-out; IC50, µM; 780 tested, 49% active; AID 651564, 2012; in the data active = IC50 below about 80 µM
Large screens that a line does not name were inactive (follow-up assays come after a bar, where shown).

O=C(Cn1nnc(-c2cccs2)n1)N1c2ccccc2Sc2ccc(C(F)(F)F)cc21	none
CCOC(=O)C1(Cc2ccccc2)CCN(Cc2cnn(-c3ccccc3)c2)CC1	MPTP block 62 | MPTP counter inactive | MPTP abs DR 15 | MPTP cs DR 33
O=Cc1ccc(Oc2cc(-c3ccccc3)nc(-c3ccccc3)n2)cc1	none
Oc1ccccc1C=NNC(=S)NN=Cc1ccccc1O	MPTP block 90.2 (no result: 697 NFkB inh, Jurkat NFkB inh, NR2E3 ag-2) | MPTP counter 66.8
FC(F)(F)c1ccccc1NC(=S)Nc1cccc(Cl)c1	MPTP block 97.4 | MPTP counter 88.6
CCC(c1nnnn1-c1c(C)cccc1C)N1CCN(c2cccc(C(F)(F)F)n2)CC1 (stereo unspecified)	none (no result: 697 NFkB inh, Jurkat NFkB inh, NR2E3 ag-2)
N=c1sccn1CC(=O)Nc1cc(Cl)ccc1Oc1ccccc1	none
NC(=S)Nc1cccc(Cl)c1	none
CCC1CN(C(=O)N2CCC(C(=O)NCCc3ccccc3)CC2)c2ccccc2O1 (stereo unspecified)	none
CN1CCN(c2ccc(NC(=O)c3cccc(OCc4ccccc4)c3)cc2)CC1	MPTP block 107 | MPTP counter inactive | MPTP abs DR 6.6 | MPTP cs DR inactive
CCOC(=O)c1ccc(N=Nc2c(C)[nH]n(-c3ccccc3)c2=O)cc1	none
O=C1NC(=S)S/C1=C\c1cc2ccccc2nc1N1CCCCC1	MPTP block 73 | MPTP counter 67
FC(F)(F)c1cccc(NC(=S)NNC(=S)NCc2ccccc2)c1	MPTP block 79.4 | MPTP counter 71.8
Cc1nn(Cc2ccc(C(=O)NN)cc2)c(C)c1Cl	none
Cc1ccc(/C=N/Nc2ccnc3cc(Cl)ccc23)c(C)c1	MPTP block 64.3 | MPTP counter 91.9
CN(C(=O)CCN1C(=O)S/C(=C\c2ccccc2)C1=O)C1CCS(=O)(=O)C1 (stereo unspecified)	none
O=C(CSc1ncnc2c1cnn2-c1ccccc1)Nc1ccc2c(c1)OCO2	MPTP block 67 | MPTP counter inactive | MPTP abs DR 5.2 | MPTP cs DR 6.4
CCN1C(=O)c2ccccc2S(=O)c2ccc(C(=O)N3CCOCC3)cc21 (stereo unspecified)	none
COc1ccccc1NC(=O)N1CCN(c2ccnc3cc(Cl)ccc23)CC1	none
N#C/C(=N\Nc1ccc(F)cc1)C(=N)N1CCCCC1	none
N#C/C(N=Nc1ccccc1O)=N\Nc1ccccc1O	MPTP block 126.5 | MPTP counter 44.0
Cc1cc(/C=C2\SC(=S)N(Cc3ccco3)C2=O)c(C)n1-c1cccnc1	none (no result: 697 NFkB inh, Jurkat NFkB inh, NR2E3 ag-2)
CC1Sc2ccc(C#N)cc2N(Cc2cccc(C(F)(F)F)c2)C1=O (stereo unspecified)	none (no result: 697 NFkB inh, Jurkat NFkB inh, NR2E3 ag-2)
O=C(Nc1cccc([N+](=O)[O-])c1)Nc1ccc2c(c1)OCCO2	MPTP block 62.4 | MPTP counter 91.4
Cn1nnnc1SCCNC(=O)C1CCC(=O)N(Cc2ccc(Cl)cc2)C1 (stereo unspecified)	none
NC(=S)n1[nH]c(-c2ccc([N+](=O)[O-])cc2)c(N=Nc2cccc(Cl)c2)c1=O	MPTP block 90 (no result: NR2E3 ag-2) | MPTP counter 70
Cc1ccc(-c2csc3ncnc(N4CCN(Cc5ccccc5)CC4)c23)cc1	none
CCc1ccc(-c2nc(CSCC(=O)N3CCN(c4ccccn4)CC3)c(C)o2)cc1	MPTP block 80.0, NR2E3 ag-1 83.8 | MPTP counter 58.4
CCNC(=S)Nc1ccc(Cl)c([N+](=O)[O-])c1	MPTP block 96 | MPTP counter 90
CCOc1cc(C(=O)N(CC)CC(=O)Nc2c(F)cccc2F)ccc1OCC(=O)N1CCOCC1	none (no result: NR2E3 ag-2)
N#Cc1ccsc1NC(=O)CN1CCN(S(=O)(=O)c2ccccc2C(F)(F)F)CC1	none
COc1ccc(C(=O)OCC(=O)Nc2sccc2C(N)=O)cc1OC	none
Cc1ccc(NC(=S)NC(=O)c2ccc(F)cc2)cc1S(=O)(=O)Nc1cccc(Cl)c1	none
N=c1c(S(=O)(=O)c2ccc(Cl)cc2)cc2c(=O)n3ccccc3nc2n1CCN1CCOCC1	MPTP block 59.6 | MPTP counter inactive | MPTP abs DR inactive | MPTP cs DR inactive
CCn1cc(CN2CCCC(C(=O)c3ccc(-c4ccccc4)cc3)C2)cn1 (stereo unspecified)	MPTP block 58 | MPTP counter inactive | MPTP abs DR 19 | MPTP cs DR 26
Cc1cc(C(=O)NC2CCCc3c2cnn3-c2ccccc2F)nc(C)n1 (stereo unspecified)	none
CCOc1ccc(NC(=S)Nc2ccc(C)c([N+](=O)[O-])c2)cc1	MPTP block 86 | MPTP counter 90
CCOC(=O)c1c(C)c(/C=N/Nc2ccccc2)n(C)c1C	none (no result: 697 NFkB inh, Jurkat NFkB inh, NR2E3 ag-2)
CCN1CCN(Cc2nnc(-c3ccc(C)cc3)o2)CC1	none
Cc1ccc(N/N=C(\C#N)C(N)=S)c(C)c1	MPTP block 89.9 (no result: 697 NFkB inh, Jurkat NFkB inh) | MPTP counter 83.1
C[C@@H](CN1CCC[C@H]1CN1C(N)=NC[C@@H]1Cc1ccccc1)N1C[C@@H](Cc2ccccc2)N(CCc2ccc(Cl)c(Cl)c2)C1=N	MPTP block 74 (no result: NR2E3 ag-2) | MPTP counter inactive
C=CCNc1ncnc2c1[nH]c1ccc(Cl)cc12	MPTP block 89 | MPTP counter 94
CSc1cccc(NC(=O)/C=C/c2cccc(Cl)c2)c1	MPTP block 73 | MPTP counter 82
O=[N+]([O-])c1cc(Br)c(O)c(C=Nc2ccc(N3CCOCC3)cc2)c1	none
Oc1ccc(Cl)cc1Cc1cc(Cl)ccc1O	MPTP block 86.4 | MPTP counter 86.5
